Data reported in ChEMBL document CHEMBL1125119, “Pyrroloisoquinoline antidepressants. 3. A focus on serotonin” (J Med Chem, 1990).

How the values were obtained:
Rattus norvegicus [1] = assay: Tested in vivo for serotonin syndrome antagonizing activity in rat; type: functional
Mus musculus [2] = assay: Tested in vivo for head twitches antagonizing activity in mice; type: functional
[3] = test system: norepinephrine transporter (Rattus norvegicus); assay: Tested in vitro for norepinephrine (NE) neuronal uptake inhibition
[4] = test system: dopamine transporter (Rattus norvegicus); assay: Tested in vitro for dopamine(DA) neuronal uptake inhibition
[5] = test system: serotonin transporter (Rattus norvegicus); assay: Tested in vitro for serotonin(5-HT) neuronal uptake inhibition
Mus musculus [6] = assay: In vivo effect on Tetrabenazine motor activity in mice following i.p. administration.; type: functional; details: ip
Mus musculus [7] = assay: In vivo effect on Tetrabenazine ptosis activity in mice following i.p. administration.; type: functional; details: ip
[8] = molecular target: dopamine transporter (Rattus norvegicus); assay: Tested in vitro for dopamine(DA) neuronal uptake inhibition; remark: listed apart in the source
[9] = molecular target: norepinephrine transporter (Rattus norvegicus); assay: Tested in vitro for norepinephrine (NE) neuronal uptake inhibition; remark: listed apart in the source
[10] = molecular target: serotonin transporter (Rattus norvegicus); assay: Tested in vitro for serotonin(5-HT) neuronal uptake inhibition; remark: listed apart in the source
Mus musculus [11] = assay: Tested in vivo for head twitches antagonizing activity in mice at a dose of 5 mg/kg; type: functional
Procedure, shortened: (§1)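 Male Swiss CD-1 mice (19–24 g), 10 per dose, received test compound s.c. 30 min later they got a subthreshold dose of L-5-hydroxytryptophan (50 mg/kg i.p.). After 15 min acclimation, presence or absence of head twitches was scored over 2 min. Results were expressed as percent responding or as ED50 by probit analysis, using at least three doses.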

Rattus norvegicus [12] = assay: Tested in vivo for serotonin syndrome antagonizing activity in rat at a dose of 4 mg/kg on oral administration; type: functional
Rattus norvegicus [13] = assay: Tested in vivo for serotonin syndrome antagonizing activity in rat at a dose of 40 mg/kg; type: functional; details: read-out: Inhibition
Rattus norvegicus [14] = assay: Tested in vivo for serotonin syndrome antagonizing activity in rat on oral administration; type: functional
Rattus norvegicus [15] = assay: Tested in vivo for serotonin syndrome antagonizing activity in rat at a dose of 4 mg/kg; type: functional
Rattus norvegicus [16] = assay: Tested in vivo for serotonin syndrome antagonizing activity in rat at a dose of 5 mg/kg; type: functional
Rattus norvegicus [17] = assay: Tested in vivo for serotonin syndrome antagonizing activity in rat at a dose of 4 mg/kg
Mus musculus [18] = assay: Tested in vivo for head twitches antagonizing activity in mice at a dose of 2 mg/kg; type: functional; procedure, shortened: as §1

`CNCCC(Oc1ccc(C(F)(F)F)cc1)c1ccccc1` (stereo unspecified) [FLUOXETINE] showed an ED50 (Rattus norvegicus [1]) of 12.7 mg/kg and an ED50 (Mus musculus [2]; Mus musculus, read-out: ED50) of 0.43 mg/kg.
With `C[S+]([O-])c1ccc(C2CN3CCCC3c3ccccc32)cc1` (stereo in doubt; 11a) the Inhibition [3] was 4%, the Inhibition [4] was 2% and the ED50 (Mus musculus [2]) was greater than 5 mg/kg. The Inhibition [5] was 12%.
Molecule `COc1ccc(OC[C@H]2CN(C)CC[C@@H]2c2ccccc2)cc1` [FEMOXETINE] has an ED50 (Mus musculus [6]) of 3.5 mg/kg, an ED50 (Rattus norvegicus [1]) of 11.4 mg/kg and an ED50 (Mus musculus [2]; Mus musculus, read-out: ED50) of 3.3 mg/kg. It also gave an ED50 (Mus musculus [7]) of 2.1 mg/kg.
`Clc1ccccc1C1CN2CCC[C@@H]2c2ccccc21` (stereo partly specified) gave an ED50 (Mus musculus [6]) greater than 60 mg/kg, an ED50 (Rattus norvegicus [1]) greater than 25 mg/kg and an ED50 (Mus musculus [2]; Mus musculus, read-out: ED50) greater than 25 mg/kg. It also gave an ED50 (Mus musculus [7]) of 0.17 mg/kg.
`CC(=O)Nc1ccc(C2CN3CCCC3c3ccccc32)cc1` (stereo unspecified) was tested, and the ED50 (Mus musculus [6]) was 0.04 mg/kg, the ED50 (Rattus norvegicus [1]) was 1.37 mg/kg and the ED50 (Mus musculus [2]; Mus musculus, read-out: ED50) was 0.31 mg/kg. It also gave an ED50 (Mus musculus [7]) of 0.04 mg/kg.
In the case of `CSc1ccc(C2CN3CCCC3c3ccc(Cl)cc32)cc1.Cl` (stereo unspecified), the ED50 (Mus musculus [6]) is reported as greater than 3 mg/kg, the Ki [8] is reported as 103 nM and the Ki [9] is reported as 16.2 nM. For the same molecule, the Ki [10] was 8.6 nM, the ED50 (Mus musculus [7]) was greater than 3 mg/kg and the inhibition in vivo at 5 mg/kg (Mus musculus [11]) was 30%.
In the case of `CSc1ccc(C2CN3CCC[C@H]3c3c(Cl)cccc32)cc1.Cl` (stereo partly specified), the ED50 (Mus musculus [6]) is reported as roughly 1 mg/kg, the Inhibition [3] is reported as 10% and the Ki [10] is reported as roughly 100 nM. For the same molecule, the Inhibition [4] was 10%, the ED50 (Mus musculus [7]) was 3 mg/kg and the inhibition in vivo at 5 mg/kg (Mus musculus [11]) was 30%.
`Clc1ccc(C2CN3CCCC3c3ccccc32)c(Cl)c1` (stereo unspecified) was tested, and the ED50 (Mus musculus [2]; Mus musculus, read-out: ED50) was roughly 5 mg/kg.
Work on `Fc1ccc([C@@H]2CCNC[C@H]2COc2ccc3c(c2)OCO3)cc1` [PAROXETINE] yielded an ED50 (Rattus norvegicus [1]) of 0.49 mg/kg and an ED50 (Mus musculus [2]; Mus musculus, read-out: ED50) of 0.062 mg/kg.
`CS(=O)(=O)c1ccc(C2CN3CCCC3c3ccccc32)cc1` (stereo unspecified) showed an inhibition in vivo at 4 mg/kg (Rattus norvegicus [12]; read-out: Inhibition) of 1.5%, an ED50 (Mus musculus [2]; Mus musculus, read-out: ED50) of roughly 5 mg/kg and an ED50 (Mus musculus [7]) of 30 mg/kg.
Work on `Br.CSc1ccc(C2CN3CCCC3c3c(C)cccc32)cc1` (stereo unspecified) yielded an ED50 (Mus musculus [6]) greater than 3 mg/kg, a Ki [8] of 57.7 nM and a Ki [9] of 11.5 nM. For the same molecule, the Ki [10] was 2.4 nM, the ED50 (Mus musculus [2]; Mus musculus, read-out: ED50) was 0.16 mg/kg and the ED50 (Mus musculus [7]) was roughly 1 mg/kg.
For `COc1ccccc1C1CN2CCCC2c2ccccc21` (stereo unspecified), the ED50 (Mus musculus [6]) was roughly 0.6 mg/kg, the inhibition in vivo at 4 mg/kg (Rattus norvegicus [12]) was 5.2% and the ED50 (Mus musculus [2]; Mus musculus, read-out: ED50) was 0.81 mg/kg. For the same molecule, the ED50 (Mus musculus [7]) was roughly 0.3 mg/kg.
Molecule `CSc1ccc(C2CN3CCC[C@@H]3c3c(Cl)cccc32)cc1.Cl` (stereo partly specified) has an ED50 (Mus musculus [6]) of 3 mg/kg, a Ki [8] of 290 nM and a Ki [9] of 23.1 nM. It also gave a Ki [10] of 3 nM, an ED50 (Mus musculus [2]; Mus musculus, read-out: ED50) of 1.04 mg/kg and an ED50 (Mus musculus [7]) of 3 mg/kg.
With `c1ccc([C@@H]2CN3CCC[C@@H]3c3ccccc32)cc1` the ED50 (Mus musculus [6]) was 0.34 mg/kg, the ED50 (Mus musculus [2]; Mus musculus, read-out: ED50) was greater than 25 mg/kg and the ED50 (Mus musculus [7]) was 0.07 mg/kg.
Molecule `CSc1ccc(C2CN3CCC[C@@H]3c3ccccc32)cc1` (single isomer, unassigned; (-)) has an ED50 (Mus musculus [2]) of roughly 5 mg/kg.
For `CN(C)CCCC1(c2ccc(F)cc2)OCc2cc(C#N)ccc21` (stereo unspecified) [CITALOPRAM], the ED50 (Rattus norvegicus [1]) was 0.78 mg/kg and the ED50 (Mus musculus [2]; Mus musculus, read-out: ED50) was 0.29 mg/kg.
With `C[S+]([O-])c1ccc(C2CN3CCCC3c3ccccc32)cc1` (stereo in doubt; 11b) the ED50 (Mus musculus [6]) was greater than 3 mg/kg, the Ki [8] was 6180 nM and the Ki [9] was 723 nM. For the same molecule, the Ki [10] was 597 nM and the ED50 (Mus musculus [2]) was 0.55 mg/kg.
Work on `Br.CCSc1ccc(C2CN3CCCC3c3ccccc32)cc1` (stereo unspecified) yielded an ED50 (Mus musculus [6]) greater than 10 mg/kg, an inhibition in vivo at 40 mg/kg (Rattus norvegicus [13]) of 36% and an ED50 (Mus musculus [2]; Mus musculus, read-out: ED50) of 0.54 mg/kg. For the same molecule, the ED50 (Mus musculus [7]) was roughly 3 mg/kg.
For `COc1cc(OC)c2c(c1)C1CCCN1CC2c1ccc(SC)cc1.Cl` (stereo unspecified), the Inhibition [3] was 55%, the Inhibition [4] was 67% and the ED50 (Mus musculus [2]; Mus musculus, read-out: ED50) was roughly 5 mg/kg. It also gave an Inhibition [5] of 68%.
`NC(=O)c1ccc(C2CN3CCCC3c3ccccc32)cc1` (stereo unspecified) was tested, and the Ki [8] was 84.5 nM, the ED50 (Rattus norvegicus [14]) was 4.5 mg/kg and the Ki [9] was 90.2 nM. For the same molecule, the ED50 (Mus musculus [2]; Mus musculus, read-out: ED50) was roughly 5 mg/kg.
`CN(C)CCCN1c2ccccc2CCc2ccccc21` [IMIPRAMINE] was tested, and the ED50 (Mus musculus [6]) was 0.58 mg/kg, the ED50 (Rattus norvegicus [1]) was greater than 25 mg/kg and the ED50 (Mus musculus [2]; Mus musculus, read-out: ED50) was greater than 50 mg/kg. The ED50 (Mus musculus [7]) was 0.98 mg/kg.
Work on `CSc1ccc(C2CN3CCCC3c3c(Br)cccc32)cc1.Cl` (stereo unspecified) yielded an ED50 (Mus musculus [2]; Mus musculus, read-out: ED50) greater than 5 mg/kg.
In the case of `CSc1ccc(C2CN3CCC[C@@H]3c3ccccc32)cc1` (single isomer, unassigned; (+)), the ED50 (Mus musculus [2]) is reported as 0.043 mg/kg.
`CSc1ccc(C2CN3CCC[C@@H]3c3ccccc32)cc1` (stereo in doubt; 3b) was tested, and the ED50 (Mus musculus [6]) was greater than 30 mg/kg, the ED50 (Rattus norvegicus [1]) was 0.2 mg/kg and the ED50 (Mus musculus [2]) was 0.081 mg/kg. The ED50 (Mus musculus [7]) was 0.4 mg/kg.
`FC(F)(F)c1ccc(C2CN3CCCC3c3ccccc32)cc1` (stereo unspecified) gave an ED50 (Mus musculus [6]) greater than 3 mg/kg, an inhibition in vivo at 4 mg/kg (Rattus norvegicus [15]) of 5.8% and a Ki [8] of 128 nM. The Ki [9] was 10.6 nM, the ED50 (Mus musculus [2]; Mus musculus, read-out: ED50) was 0.55 mg/kg and the ED50 (Mus musculus [7]) was roughly 2 mg/kg.
`C#Cc1ccc(C2CN3CCCC3c3ccccc32)cc1` (stereo unspecified) showed an ED50 (Mus musculus [2]; Mus musculus, read-out: ED50) of roughly 1 mg/kg.
With `Clc1ccc([C@@H]2CN3CCC[C@@H]3c3ccccc32)cc1` the ED50 (Mus musculus [6]) was 0.39 mg/kg, the inhibition in vivo at 5 mg/kg (Rattus norvegicus [16]) was 52% and the ED50 (Mus musculus [2]; Mus musculus, read-out: ED50) was 0.76 mg/kg. The ED50 (Mus musculus [7]) was 0.14 mg/kg.
Molecule `CSc1ccc([C@@H]2CN3CCC[C@H]3c3ccccc32)cc1` has an inhibition in vivo at 4 mg/kg (Rattus norvegicus [17]) of 4.5%, an ED50 (Mus musculus [6]) greater than 30 mg/kg and an ED50 (Mus musculus [2]; Mus musculus, read-out: ED50) of roughly 10 mg/kg.
`N#Cc1ccc(C2CN3CCCC3c3ccccc32)cc1` (stereo unspecified) was tested, and the ED50 (Rattus norvegicus [1]) was 15 mg/kg and the ED50 (Mus musculus [2]; Mus musculus, read-out: ED50) was roughly 3 mg/kg.
In the case of `Clc1ccc(C2CN3CCCC3c3cc(Cl)ccc32)cc1` (stereo unspecified), the inhibition in vivo at 2 mg/kg (Mus musculus [18]) is reported as 30%, the Ki [8] is reported as 3.2 nM and the Ki [9] is reported as 3.2 nM. It also gave an inhibition in vivo at 5 mg/kg (Rattus norvegicus [16]) of 22% and an ED50 (Mus musculus [7]) of 4 mg/kg.
`CSc1ccc(C2CN3CCCC3c3c(C#N)cccc32)cc1.Cl` (stereo unspecified) was tested, and the Ki [8] was 2800 nM, the Ki [9] was 390 nM and the Ki [10] was 14.7 nM. For the same molecule, the ED50 (Mus musculus [2]; Mus musculus, read-out: ED50) was greater than 5 mg/kg.
For `CSc1ccccc1C1CN2CCCC2c2ccccc21` (stereo unspecified), the inhibition in vivo at 5 mg/kg (Mus musculus [11]) was 30%.
